Rows were chosen to be rich in hits. Some 0.83% of all compounds tested hit in one or more screens of this group.
OXTR potentiator – potentiators of human oxytocin receptor | P30559 | CHO-OTR cells, Fluo-8 calcium fluorescence, potentiator mode; 0% = oxytocin EC15, 100% = EC100 | activation, % at 3 µM | actives 0.061% (n = 320,000);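 active = activation above that plate's cutoff, the mean activation of tested compounds plus 3 SD, cut at about 6.6% in these data, passing the limit was not always enough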
Target sequence (P30559 whole entry, looked up): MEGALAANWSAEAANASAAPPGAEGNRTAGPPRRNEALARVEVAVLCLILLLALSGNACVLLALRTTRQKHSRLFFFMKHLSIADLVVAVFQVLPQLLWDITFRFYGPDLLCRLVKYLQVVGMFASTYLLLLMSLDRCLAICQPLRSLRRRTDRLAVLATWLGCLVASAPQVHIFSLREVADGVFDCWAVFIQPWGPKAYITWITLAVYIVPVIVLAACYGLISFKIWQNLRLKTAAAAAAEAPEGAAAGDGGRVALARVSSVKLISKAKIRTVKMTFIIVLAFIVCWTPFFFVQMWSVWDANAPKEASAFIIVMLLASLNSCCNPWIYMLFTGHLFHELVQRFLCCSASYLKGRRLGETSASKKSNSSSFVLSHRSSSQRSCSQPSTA
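Material: human OTR in CHO cells. Compound: 3.0 µM, one dose. Timing: compound 6 min at room temperature before oxytocin, 100 s read. Evaluation: % activation of max/min ratio relative to oxytocin controls. Replication: single well per compound, singlicate. Signal: Fluo-8 calcium dye fluorescence.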
TRPML3 agonist – activates the human TRPML3 channel; actives 0.29% (n = 220,000); activation, % at 3 µM; HEK293 TRPML3-YFP, Fluo-8 calcium fluorescence; 100% = the carbachol control signal; Q8TDD5;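 active = activation above its plate's cutoff, the mean activation of the plate's test wells plus 3 SD, cut at about 12% in these data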
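system = HEK293 cells stably carrying human TRPML3-YFP | doses = one concentration, 3 µM nominal, 0.3% DMSO | timing = dye loading 1 h 37 °C then 30 min ambient, 125 s read | detection = Fluo-8 calcium dye fluorescence, ex 470-495, em 515-575 nm | benchmarks = high control carbachol 87 µM, low control DMSO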
TRPN1 ag – agonists of zebrafish TRPN1 channel; HEK293 zebrafish TRPN1-YFP, Fluo-8 calcium fluorescence; 100% = response to 87 µM carbachol; activation, % at 3 µM; actives 0.18% (n = 220,000);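 active = activation above its plate's cutoff, the mean activation of test wells on that plate plus 3 SD, cut at about 19% in these data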
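Control set: carbachol 87 µM as high control, DMSO as low control; system: HEK293 stable line with zebrafish TRPN1-YFP; read-out: % activation versus carbachol response; detection: intracellular calcium fluorescence with Fluo-8; doses: single test compound dose, 3 µM nominal, 0.3% DMSO; schedule: dye 1 h 37 °C plus 30 min RT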
CRFBP-R2 agonist – agonists of human CRF-binding protein/CRF-R2 receptor complex; AID 588473; actives 0.46% (n = 350,000); HEK293 CRF-R2/CRF-BP, calcium dye fluorescence (FLIPR); percent of saturating CRF peptide response; activation, % at 13.2 µM;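 active = activation of at least 50%, plus an integration ratio under a set limit after plate pattern correction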
V1R ag counter – activates human V1a receptor in oxytocin agonist counter-screen. P37288. CHO-V1R cells, Fluo-8 calcium fluorescence, agonist mode; 0% DMSO, 100% 3 nM vasopressin. activation, % at 3 µM. actives 0.25% (n = 320,000);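 active = activation above the mean activation of all tested compounds plus 3 SD, per screening run, cut at about 20% in these data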;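 also: signal is peak over basal fluorescence ratio across a 100 second FLIPR read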
OXTR agonist – activates the human oxytocin receptor. P30559. CHO-OTR cells, Fluo-8 calcium fluorescence; normalized: DMSO 0%, oxytocin 100%. activation, % at 3 µM. actives 0.32% (n = 320,000). AID 2435;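 active = activation above the mean of all tested compounds plus 3 SD, cutoff set per screening run, cut at about 20% in these data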;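 also: peak over basal fluorescence ratio from a 100 s FLIPR kinetic read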
Large screens that a line does not name were inactive.

CCOC(=O)c1sc(-c2ccc(C(F)(F)F)cc2)nc1O	CRFBP-R2 agonist 58
COc1ccc(C2(c3ccc(OC)cc3)NC(=O)N(CC(=O)Nc3ccc(OC(F)F)cc3)C2=O)cc1	none (no result: TRPML3 agonist, TRPN1 ag)
CCOC(=O)C1=C(Cc2ccc(OC)cc2)C(=O)c2ccccc2C1=O	CRFBP-R2 agonist 61.2 (no result: OXTR potentiator, V1R ag counter, OXTR agonist)
Cc1noc(C)c1COc1ccccc1C(=O)NCCc1ccc(F)cc1	none (no result: OXTR potentiator, TRPML3 agonist, TRPN1 ag, V1R ag counter, OXTR agonist)
Cc1cc(C)n2nc(SC(C)C(=O)N(C)C3CCCCC3)nc2n1 (configuration not stated)	none (no result: TRPML3 agonist, TRPN1 ag)
CN(C)c1ccc(NC(=O)Nc2ccc3snnc3c2)cc1	TRPN1 ag 19
O=C(NCC1CC1)c1cccc2c1C(=O)c1ccc(N3CCCC3)cc1S2(=O)=O	none (no result: TRPML3 agonist, TRPN1 ag)
O=C(N/N=C/c1cc(Br)ccc1O)c1ccncc1	none
c1ccc(CCNc2nc3ccccc3n3nnnc23)cc1	CRFBP-R2 agonist 82
CCN1CCSc2ccc(C(=O)NCc3ccccc3F)cc21	CRFBP-R2 agonist 280 (no result: TRPML3 agonist, TRPN1 ag)
COc1ccc(C(=O)Nc2cc(-c3ccc(C)cc3)no2)cc1	none (no result: OXTR potentiator, TRPML3 agonist, TRPN1 ag, V1R ag counter, OXTR agonist)
O=C(Nc1ccc(Cl)cc1)Nc1csc([N+](=O)[O-])c1	TRPML3 agonist 15, TRPN1 ag 22
COC(CNC(=O)c1ccc2c3c(onc13)-c1ccccc1C2=O)OC	TRPML3 agonist 18, TRPN1 ag 27
CC(=NNC(=O)c1ccncc1)c1ccc2ccccc2c1O	CRFBP-R2 agonist 296.5 (no result: OXTR potentiator, TRPML3 agonist, TRPN1 ag, V1R ag counter, OXTR agonist)
COC(=O)c1cccc(NC(=O)Nc2ccc(Cl)c(Cl)c2)c1	TRPN1 ag 19.5
CN(Cc1ccccc1)C(=O)c1ccc(NC(=O)Cc2ccc(NC(=O)C3CCN(C(=O)CCc4ccccc4)CC3)cc2)cc1	none (no result: OXTR potentiator, TRPML3 agonist, TRPN1 ag, V1R ag counter, OXTR agonist)
CC(=O)c1ccc2c(c1)CC1(C2)Cc2cc3c(cc2C1)C(=O)CC3 (configuration not stated)	none (no result: OXTR potentiator, TRPML3 agonist, TRPN1 ag, V1R ag counter, OXTR agonist)
CCOC(=O)c1cn(Cc2ccccc2)c2cc(C)nn2c1=O	none
O=C(NN=Cc1c(O)ccc2ccccc12)c1ccncc1	CRFBP-R2 agonist 148.7 (no result: OXTR potentiator, TRPML3 agonist, TRPN1 ag, V1R ag counter, OXTR agonist)
N#C/C(N=Nc1ccccc1O)=N\Nc1ccccc1O	CRFBP-R2 agonist 61 (no result: TRPML3 agonist, TRPN1 ag)
CC(=O)c1ccc(NC(=O)Nc2cccc(Cl)c2)cc1	CRFBP-R2 agonist 52.8
O=[N+]([O-])c1ccc(NC(=S)NCCc2ccc(Cl)cc2)cc1	none
Fc1ccc(NC(=S)NC2CCN(Cc3ccccc3)CC2)cc1	none
CCCCCCc1cc2cc(C(=O)OCC)c(=O)oc2cc1O	none
CCCCCCc1cc2cc(/C(N)=N/NC(=O)c3ccncc3)c(=O)oc2cc1O	CRFBP-R2 agonist 102.3 (no result: TRPML3 agonist, TRPN1 ag)
COc1ccc2c(CC(=O)OCC(=O)Nc3cccc(C)c3)coc2c1	none (no result: TRPML3 agonist, TRPN1 ag)
CCOC(=O)C1C(=O)C=C(/C=C/c2ccc(N(C)C)cc2)CC1c1ccccc1 (configuration not stated)	CRFBP-R2 agonist 292, V1R ag counter 45, OXTR agonist 38
Cc1ccc(C2=NS(=O)(=O)N(C)C(C(=O)NCc3cccs3)=C2)cc1	none (no result: TRPML3 agonist, TRPN1 ag)
CC12CCCCN1CCCc1c2[nH]c2ccccc12 (configuration not stated)	CRFBP-R2 agonist 50
CSCCC(NC(=O)c1ccco1)C(=O)OC(C)C(=O)NC(=O)NC1CCCCC1 (configuration not stated)	TRPML3 agonist 61.9, TRPN1 ag 120.8, CRFBP-R2 agonist 183.4
c1ccc(Nc2nc(NCC3CCCO3)c3ccccc3n2)cc1 (configuration not stated)	none
CCOc1ccc(-c2c(C(=O)N/N=C/c3ccco3)nnn2-c2nonc2N)cc1	none (no result: TRPML3 agonist, TRPN1 ag)
COCCNC(=S)N/N=C/c1ccc(-c2ccc([N+](=O)[O-])cc2)o1	CRFBP-R2 agonist 70
C=CCOC(=O)C1=C[C@H](c2ccc(C(F)(F)F)cc2)[C@@H](CCCO)[C@H](OCC)O1	none
Cc1cccc(N2CCN(S(=O)(=O)c3c(C)[nH]c(C)c3C(=O)N3CCCC3)CC2C)c1 (configuration not stated)	none (no result: TRPML3 agonist, TRPN1 ag)
CCc1nnc(NC(=O)c2ccc3c(=O)n4c(nc3c2)CCC4)s1	none (no result: OXTR potentiator, TRPML3 agonist, TRPN1 ag, V1R ag counter, OXTR agonist)
O=C(Nc1ccccc1)Nc1ccc2snnc2c1	TRPN1 ag 21
O=C1N[C@@H](c2ccccc2)COC(=O)[C@@H](Cc2ccc(F)cc2)C/C=C\C[C@@H]1CC(=O)N(CCO)Cc1ccccc1	V1R ag counter 36, OXTR agonist 43 (no result: TRPML3 agonist, TRPN1 ag)
O=C(NCC1CCCO1)c1cccc2c1C(=O)c1ccc(N3CCC(Cc4ccccc4)CC3)cc1S2(=O)=O (configuration not stated)	CRFBP-R2 agonist 83 (no result: TRPML3 agonist, TRPN1 ag)
